Test results from ChEMBL document CHEMBL1143966, “Design and synthesis of eugenol derivatives, as potent 15-lipoxygenase inhibitors” (Bioorg Med Chem, 2008).

Tests used:
[1] = Partition coefficient, log P of the compound; type: physicochemical; settings: octanol/water
[2] = Inhibition of soybean 15-lipoxygenase; set-up: species or system Glycine max
Summary of the method: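 Soybean 15-lipoxygenase with linoleic acid substrate (final 134 µM) in 0.1 M borate buffer pH 9 at 20 ± 1 °C. Absorbance read at 234 nm for 60 s after enzyme addition. Inhibitor plus linoleic acid served as blank. At least six controls and three tubes per inhibitor solution. Enzyme kept on ice, with controls run at intervals. IC50 from linear interpolation around 50% activity.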

Work on `C=CCc1ccc(OC(=O)C23CC4CC(CC(C4)C2)C3)c(OC)c1` yielded a logP [1] of 4.82 and an IC50 [2] of 0.017 µM.
Compound `C=CCc1ccc(OC(=O)C2CCCCC2)c(OC)c1` has a logP [1] of 3.52 and an IC50 [2] of 2.2 µM.
For `C=CCc1ccc(OC(=O)c2ccccn2)c(OC)c1`, the logP [1] was 0.86 and the IC50 [2] was 33.3 µM.
With `C=CCc1ccc(OC(=O)c2cccc(F)c2)c(OC)c1` the logP [1] was 2.7 and the IC50 [2] was 2.1 µM.
Compound `C=CCc1ccc(OC(=O)c2cccnc2)c(OC)c1` has a logP [1] of 0.86 and an IC50 [2] of 1.7 µM.
With `C=CCc1ccc(OC(=O)c2ccccc2Cl)c(OC)c1` the logP [1] was 2.79 and the IC50 [2] was 168 µM.
In the case of `C=CCc1ccc(OC(=O)c2cccc(OC)c2)c(OC)c1`, the logP [1] is reported as 1.86 and the IC50 [2] is reported as 23 µM.
For `C=CCc1ccc(OC(=O)c2ccccc2)c(OC)c1` [EUGENYL BENZOAT], the logP [1] was 2.25 and the IC50 [2] was 4.4 µM.
With `C=CCc1ccc(OC(=O)c2ccncc2)c(OC)c1` the logP [1] was 0.86 and the IC50 [2] was 2.3 µM.
Compound `C=CCc1ccc(O)c(OC)c1` [EUGENOL] has an IC50 [2] of 34.6 µM.
Work on `C=CCc1ccc(OC(=O)c2ccc(F)cc2)c(OC)c1` yielded a logP [1] of 2.7 and an IC50 [2] of 7.2 µM.
With `C=CCc1ccc(OC(=O)c2ccc(Cl)cc2)c(OC)c1` the logP [1] was 2.79 and the IC50 [2] was 134 µM.
Compound `C=CCc1ccc(OC(=O)c2cccc(Cl)c2)c(OC)c1` has a logP [1] of 2.79 and an IC50 [2] of 5.2 µM.
Work on `C=CCc1ccc(OC(=O)c2ccc(OC)cc2)c(OC)c1` yielded a logP [1] of 1.86 and an IC50 [2] of 19 µM.
In the case of `C=CCc1ccc(OC(=O)c2ccccc2C)c(OC)c1`, the logP [1] is reported as 2.87 and the IC50 [2] is reported as 77.2 µM.
In the case of `C=CCc1ccc(OC(=O)c2ccc(C)cc2)c(OC)c1`, the logP [1] is reported as 2.87 and the IC50 [2] is reported as 14.6 µM.
Work on `C=CCc1ccc(OC(=O)c2ccccc2F)c(OC)c1` yielded a logP [1] of 2.7 and an IC50 [2] of 6.7 µM.
Compound `C=CCc1ccc(OC(=O)c2cccc(C)c2)c(OC)c1` has a logP [1] of 2.87 and an IC50 [2] of 11.4 µM.
